Some results are limits rather than exact numbers.

A short description of data set [1]: Therapeutic index, TC50 for human CEM174 cells to EC50 for SIV-induced syncytium. The class given is cell-based. The following applies: read-out: TI. In a few lines: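 Index calculated as TC₅₀ (MTT, uninfected CEM174, 5 days) divided by EC₅₀ (inhibition of SIV syncytium formation in CEM174 cells infected with 100 TCID₅₀ per well, 5 days, microscopic scoring).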

Data set [2] has as its target Structural capsid protein (Human immunodeficiency virus 1) (UniProt Q76129). In words: Binding affinity to HIV1 capsid protein assessed as decrease in assembly rate by turbidity-based ultraviolet spectrophotometry (RVb= 59.2+/-0.3 milliOD/min).
Data set [3] in a line: Cytotoxicity against uninfected human CEM174 cells after 5 days by MTT assay. Format: cell-based. Conditions: read-out: TC50. In a few lines:
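Uninfected CEM174 cells under the antiviral assay conditions (5 days, 37 °C, 5% CO₂, humidified) with compound dilutions. Proliferation read by MTT reduction. TC₅₀ is the concentration inhibiting proliferation by 50%.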
(In general: Tetrazolium assays rely on reduction of a dye to a coloured formazan, in cell work by metabolically active cells.)

In data set [4] the test system is Simian immunodeficiency virus. In words: Antiviral activity against SIV-induced syncytium in human CEM174 cells assessed as inhibition of virus-induced cytopathogenicity after 5 days. The following applies: CEM174, 120 h. The class given is functional, organism-based. In a few lines: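 CEM174 cells at 1 × 10⁵ cells/mL, infected with 100 TCID₅₀ SIV per well, with serial compound dilutions; 5 days at 37 °C, 5% CO₂, humidified. Syncytium (giant cell) formation scored by microscope. EC₅₀ is the concentration giving 50% protection against SIV cytopathogenicity. Indinavir at 1 × 10⁻⁶ mol/L served as positive control.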
Background: Cytopathic effects are the visible damage that an infection or toxin causes in cultured cells.

The target of data set [5] is Structural capsid protein (Human immunodeficiency virus 1) (UniProt Q76129). In words: Binding affinity to HIV1 capsid protein assessed as assembly rate at 40 uM by turbidity-based ultraviolet spectrophotometry.
Chain of Structural capsid protein (Human immunodeficiency virus 1) (Q76129 as listed by the source): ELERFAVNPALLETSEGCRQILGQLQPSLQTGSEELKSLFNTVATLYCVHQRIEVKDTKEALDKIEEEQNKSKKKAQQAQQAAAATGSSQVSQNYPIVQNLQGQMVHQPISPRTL
Data set [6] shares this target. The experiment in a line: Binding affinity to HIV1 capsid protein assessed as assembly rate at 10 uM by turbidity-based ultraviolet spectrophotometry.
Data set [7] has the same target. In words: Binding affinity to HIV1 capsid protein assessed as assembly rate at 20 uM by turbidity-based ultraviolet spectrophotometry.

As usually defined, the EC50 is the concentration giving half of the maximal effect. Turning to `Cc1ccc(S(=O)(=O)N[C@@H](Cc2ccccc2)C(=O)N/N=C/c2ccc([N+](=O)[O-])cc2)cc1`, in data set [1], the selectivity ratio stood at 1.5. Moreover, in data set [2], the Activity (milli optical density/minute) amounted to 31.9. Also, the CC50 at 120 h in data set [3] stood at 9.8 µM. Besides, the EC50 in data set [4] worked out at 6.64 µM.
As for `C/C(=N\NC(=O)[C@H](Cc1ccccc1)NS(=O)(=O)c1ccc(C)cc1)c1cccc2ccccc12`, the selectivity ratio in data set [1] was 123. Further, the CC50 at 120 h in data set [3] came to 49.1 µM. Also, the EC50 in data set [4] amounted to 0.4 µM.
As for `O=C(N[C@@H](CO)C(=O)N/N=C/c1ccccc1)c1ccc([N+](=O)[O-])cc1`, the selectivity ratio in data set [1] was above 50. Further, the CC50 at 120 h in data set [3] is above 100 µM. The EC50 in data set [4] was found to be 2 µM.
In the same order, the values of `Cc1ccc(S(=O)(=O)N/N=C/c2ccccc2)cc1` are 88.1, 31.7 µM and 0.36 µM.
For `Cc1ccc(S(=O)(=O)N[C@@H](Cc2ccccc2)C(=O)N/N=C/c2ccco2)cc1`, in that order: 40.6, 99.8 µM and 2.46 µM.
Regarding `O=C(CNS(=O)(=O)c1ccc(Br)cc1)N/N=C/c1ccccc1`, in data set [1], the selectivity ratio was 284. Also, the Activity (milli optical density/minute) in data set [2] amounted to 22.5. In data set [3], the CC50 at 120 h was found to be 92.8 µM. The EC50 in data set [4] is 0.33 µM.
As to `O=C(N/N=C/c1ccccc1)[C@H](CO)NS(=O)(=O)c1ccc(Br)cc1`, the selectivity ratio in data set [1] amounted to 2.2. Further, the CC50 at 120 h in data set [3] was 80.2 µM. Further, the EC50 in data set [4] is 36 µM.
For `Cc1ccc(S(=O)(=O)N[C@@H](Cc2ccccc2)C(=O)N/N=C/c2ccc(Cl)cc2)cc1`, in that order: 3.4, 9.4 µM and 2.8 µM.
`Cc1ccc(S(=O)(=O)N[C@@H](Cc2ccccc2)C(=O)N/N=C/c2ccccc2F)cc1`: in data set [1], the selectivity ratio is above 22.5. Further, the CC50 at 120 h in data set [3] is above 100 µM. Moreover, the EC50 in data set [4] is 4.45 µM.
Consider `COc1ccc(C(=O)N[C@@H](Cc2ccccc2)C(=O)N/N=C/c2ccccc2)cc1`, for which the selectivity ratio in data set [1] was above 500. The Activity (milli optical density/minute) in data set [2] came to 22.6. For the same molecule, in data set [3], the CC50 at 120 h was above 100 µM. Also, the EC50 in data set [4] turned out to be 0.2 µM.
In the same order, the values of `Cc1ccc(S(=O)(=O)N[C@@H](CO)C(=O)N/N=C/c2ccccc2)cc1` are 3.2, 24.4, 5.19 µM and 1.63 µM.
Turning to `Cc1ccc(S(=O)(=O)N[C@@H](Cc2ccccc2)C(=O)NN=C(c2ccccc2)c2ccccc2)cc1`, the selectivity ratio in data set [1] is above 365. The CC50 at 120 h in data set [3] is above 100 µM. Moreover, the EC50 in data set [4] was found to be 0.27 µM.
In the same order, the values of `CC(=O)Nc1ccc(S(=O)(=O)NCC(=O)N/N=C/c2ccccc2)cc1` are above 6.6, above 100 µM and 15.1 µM.
As to `Cc1ccc(S(=O)(=O)N[C@@H](Cc2ccccc2)C(=O)NN=C2CCCCC2)cc1`, the selectivity ratio in data set [1] turned out to be 87.6. The CC50 at 120 h in data set [3] worked out at 78.3 µM. In addition, the EC50 in data set [4] is 0.89 µM.
Take `C/C(=N\NC(=O)[C@H](Cc1ccccc1)NS(=O)(=O)c1ccc(C)cc1)c1ccccc1`: the selectivity ratio in data set [1] was 70.7. Further, the CC50 at 120 h in data set [3] was determined as 21.2 µM. For the same molecule, the EC50 in data set [4] turned out to be 0.3 µM.
Regarding `CC(=O)Nc1ccc(S(=O)(=O)N[C@@H](CO)C(=O)N/N=C/c2ccccc2)cc1`, the selectivity ratio in data set [1] was above 75.8. Further, the CC50 at 120 h in data set [3] is above 100 µM. The EC50 in data set [4] was found to be 1.32 µM.
In the same order, the values of `O=S(=O)(N/N=C/c1ccccc1)c1ccc(Br)cc1` are above 105, above 100 µM and 0.95 µM.
On to `CC(=O)Nc1ccc(S(=O)(=O)N/N=C/c2ccccc2)cc1`, for which, in data set [1], the selectivity ratio stood at 61.5. The CC50 at 120 h in data set [3] came out at 40 µM. In addition, the EC50 in data set [4] worked out at 0.65 µM.
For `COc1ccc(C(=O)N/N=C/c2ccccc2)cc1`, the selectivity ratio in data set [1] is above 3.22. For the same molecule, in data set [3], the CC50 at 120 h is above 100 µM. Further, the EC50 in data set [4] turned out to be 31.1 µM.
`COc1ccc(C(=O)N[C@@H](CO)C(=O)N/N=C/c2ccccc2)cc1`: the selectivity ratio in data set [1] was found to be 76. Further, in data set [2], the Activity (milli optical density/minute) was found to be 21.7. In addition, the CC50 at 120 h in data set [3] was found to be 45.6 µM. In data set [4], the EC50 was 0.6 µM.
`Cc1ccc(S(=O)(=O)N[C@@H](Cc2ccccc2)C(=O)N/N=C/c2ccccc2)cc1`: the selectivity ratio in data set [1] came out at 125. In addition, in data set [2], the Activity (milli optical density/minute) stood at 18.9. Moreover, the CC50 at 120 h in data set [3] came out at 50 µM. Besides, the EC50 in data set [4] amounted to 0.4 µM.
For `COc1cc(/C=N/NC(=O)[C@H](Cc2ccccc2)NS(=O)(=O)c2ccc(C)cc2)ccc1O`, the selectivity ratio in data set [1] is above 476. The Activity (milli optical density/minute) in data set [2] came to 10.6; in data set [5], 7.7; in data set [6], 14; in data set [7] it was 10.9. For the same molecule, the CC50 at 120 h in data set [3] is above 100 µM. Further, the EC50 in data set [4] turned out to be 0.21 µM.
Regarding `O=C(N/N=C/c1ccccc1)c1ccc([N+](=O)[O-])cc1`, in data set [1], the selectivity ratio was 5.3. The CC50 at 120 h in data set [3] amounted to 29.6 µM. Moreover, in data set [4], the EC50 was 5.59 µM.
Consider `Cc1ccc(S(=O)(=O)N[C@@H](Cc2ccccc2)C(=O)N/N=C/c2ccc3c(c2)OCO3)cc1`, for which the selectivity ratio in data set [1] was above 588. The Activity (milli optical density/minute) came out at 7.9 in data set [2], 2.5 in data set [5], 13.2 in data set [6] and 7.4 in data set [7]. In data set [3], the CC50 at 120 h is above 100 µM. For the same molecule, the EC50 in data set [4] turned out to be 0.17 µM.
For `O=[N+]([O-])c1ccc(S(=O)(=O)N2CCC(c3ccccc3)=N2)cc1`, the selectivity ratio in data set [1] was above 192. Besides, in data set [3], the CC50 at 120 h was above 100 µM. The EC50 in data set [4] amounted to 0.52 µM.
`O=C(N/N=C/c1ccccc1)[C@H](Cc1ccccc1)NS(=O)(=O)c1ccc(Br)cc1`: the selectivity ratio in data set [1] was above 6.5. The CC50 at 120 h in data set [3] is above 100 µM. In data set [4], the EC50 stood at 15.3 µM.
As to `O=C(CNC(=O)c1ccc([N+](=O)[O-])cc1)N/N=C/c1ccccc1`, the selectivity ratio in data set [1] is above 97.1. Also, the CC50 at 120 h in data set [3] was above 100 µM. Further, the EC50 in data set [4] was 1.03 µM.
As for `Cc1ccc(/C=N/NC(=O)[C@H](Cc2ccccc2)NS(=O)(=O)c2ccc(C)cc2)cc1`, the selectivity ratio in data set [1] was above 10.1. Moreover, the Activity (milli optical density/minute) in data set [2] amounted to 46. The CC50 at 120 h in data set [3] is above 100 µM. The EC50 in data set [4] worked out at 9.93 µM.
In the same order, the values of `COc1ccc(C(=O)NCC(=O)N/N=C/c2ccccc2)cc1` are 31.9, 43.5, 63.8 µM and 2 µM.
On to `CC(=O)Nc1ccc(S(=O)(=O)N[C@@H](Cc2ccccc2)C(=O)N/N=C/c2ccccc2)cc1`, for which the selectivity ratio in data set [1] is above 213. The Activity (milli optical density/minute) in data set [2] is 20.8. In addition, the CC50 at 120 h in data set [3] was above 100 µM. In addition, the EC50 in data set [4] worked out at 0.47 µM.
Consider `Cc1ccc(S(=O)(=O)NCC(=O)N/N=C/c2ccccc2)cc1`, for which, in data set [1], the selectivity ratio turned out to be 55.7. For the same molecule, in data set [2], the Activity (milli optical density/minute) was determined as 23.1. The CC50 at 120 h in data set [3] was 83.5 µM. Besides, in data set [4], the EC50 is 1.5 µM.
In the same order, the values of `O=S(=O)(c1ccc(Br)cc1)N1CCC(c2ccccc2)=N1` are 382, 17.3, 38.2 µM and 0.1 µM.
As for `Cc1ccc(NC(=O)NCCSCc2ccc(CN(C)C)o2)cc1Cl`, in data set [2], the Activity (milli optical density/minute) stood at 33.4.
For the molecule `Cc1ccc(S(=O)(=O)N[C@@H](Cc2ccccc2)C(=O)N/N=C/c2ccc(Br)cc2)cc1`, the selectivity ratio in data set [1] stood at 15. In addition, the CC50 at 120 h in data set [3] is 82.5 µM. Moreover, the EC50 in data set [4] turned out to be 5.49 µM.
For `O=C(N[C@@H](Cc1ccccc1)C(=O)N/N=C/c1ccccc1)c1ccc([N+](=O)[O-])cc1`, in that order: 6.2, 18.7 µM and 3 µM.

For the origin of these results see ChEMBL document CHEMBL1153989, “Synthesis and antiviral activities of novel acylhydrazone derivatives targeting HIV-1 capsid protein” (Bioorg Med Chem Lett, 2009).
